According to the EternaBench riboswitch data:

System: MS2 coat protein
Experiment: apparent Kd, MS2 coat protein; higher = weaker binding; RNA-MaP array; FMN 200 µM where present
Method in brief: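 SNAP-549-labelled MS2 coat protein, doubled from 0.7 or 1.5 nM to 3 µM, was titrated over designs transcribed by stalled E. coli RNA polymerase on Illumina sequencing-chip clusters. Titrations were run without and then with constant ligand in 100 mM Tris-HCl pH 7.5, 80 mM KCl, 4 mM MgCl2, BSA, DTT, yeast tRNA and Tween-20. The apparent Kd is the median of filtered per-cluster fits to green signal normalised to red-channel RNA signal and control-cluster median Fmax.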

[1] = designed as: ON switch for flavin mononucleotide, no ligand
[2] = ligand present: flavin mononucleotide, designed as: ON switch for flavin mononucleotide
[3] = designed as: OFF switch for flavin mononucleotide, no ligand
[4] = ligand present: flavin mononucleotide, designed as: OFF switch for flavin mononucleotide

Sequence | apparent Kd [1] [nM] | apparent Kd [2] [nM] | apparent Kd [3] [nM] | apparent Kd [4] [nM]
UUUGCAUUCCGAGGAUAUUCAUUUAAUGUCUUCACAUGAGGAUCACCCAUGUGGCGCUUGCGCCGGGAGAAGGCGGUUUGCUUU | 28.6 | 29.3 |  | 
AGGCGUGCUGAGGAUAUACUACCGGUUGCGAUAGUAGAAGGUAGCACAUGAGGAUCACCCAUGUGGUCAGAUGC |  |  | 24 | 64.6
CGGCGGGCAGGAUAUACAUGAGGAUCACCCAUGUGUGUCCAUACGCGUGAGUCCUCGUGUAGAAGGGUUUGUUG |  |  | 14.9 | 13.4
UUUUUUUACUAGGAUAUCAGAGUCGAAAGACUCUGAGAAGGAGUAACAUGAGGAUCACCCAUGUGUCCUUUUUU |  |  | 20.1 | 49.3
GGACAUUUACAGAAGGGCAAAUUUUAUAGUGAAUAUUUAGUUCUGAUUUGCAGGAUAUGUUGAACAUGAGGAUCACCCAUGUCC | 18.3 | 10.9 |  | 
GCCAGCGCAUGAGGAUAUGCUCCCGUUUCGGGAGCAGAAGGCAUGUCAUAAGACAUGAGGAUCACCCAUGUAGUUAACAUGGCA | 311 | 23 |  | 
GCCAUCGCAUGAGGAUAUGGUCAGGUUUCCUGACCAGAAGGCAUGUCAUAAGACAUGAGGAUCACCCAUGUAGUUAAGAUGGCA | 717 | 48.4 |  | 
GUCUUGUCAGGAUAUCUUACAUAACAAUCGUAGUUACCAUUGGAGAAGGGACAUGAGGAUCACCCAUGUUAGCC |  |  | 17.2 | 19.1
CCACUCGGUGAGAAGGCGCCGGCGUCCGCGAGGCGAGGAUAUCACAUGAGGAUCACCCAUGUGGGCAUGAAGAUUGCCACUAGG |  |  | 61.3 | 152
ACGCAGAGAGGAUAUACAUGAGGAUCACCCAUGUAUAAACGCACUAACUCUCCUCACUGUAGAAGGCUCAUGCA |  |  | 11.7 | 20.4
AGGCCGCUACGCCGGCUUCACGCACAGGAUAUGCAGUUACAUGAGGAUCACCCAUGUGGCCAUGUGCAGAAGGGUGGUUCGCGA | 39.5 | 18.6 |  | 
CCACGGUAUGUAGGAUAUGCAUAGCAUUGCUAAAAAGAAGGACAUGAGGAUCACCCAUGUAUGUAUUCCAUACUAAUCCCGUGC |  |  | 8.98 | 8.06
UUGGACGUCGUAGGAUAUGUAGGAUAUUCCUACAUGAGGAUCACCCAUGUUGACAUGAAAGAAGGACAGAAGGACGAUGUCCAU | 144 | 5.77 |  | 
UUGUUAUGUGUAGGAUAUGCAUAUUAUUAUUAUGCAGAAGGACAUGAGGAUCACCCAUGUAUAUUAUUAUUAUAUAUUAUAUAU |  |  | 28.7 | 37
GCCUUACAUGAGGAUCACCCAUGUGAGGAUAUUAACAGCUGCACUACUGAAGCGGCUGUAAGAAGGCACGUGGU |  |  | 30.5 | 37.8
CCGGUUGGCGCAGGAUAUACAUGAGGAUCACCCAUGUUCAUCAGGAUCACCGAUGAGUUUUUGUUGUAGAAGGGUGGCCCGGCC |  |  | 35.2 | 37.2
CCGCAUGCUGUCAGGAUAUCGUAGAUAAUAAUAUGCGAGAAGGGACAUGAGGAUCACCCAUGUAAGAGGCGGCC |  |  | 28.9 | 37.7
CUUUCGUGAGGAUAUCAGUAGUAAUAAAAUAAAAUUACUACUGAGAAGGCACAUGAGGAUCACCCAUGUUCCUC |  |  | 25 | 138
UUUGUUUAUGCAGGAUAUUGACUUUUAUUUCUACAAGAAGGGCAUUACAUGAGGAUCACCCAUGUCUACAUGUAUUUAACUAGU |  |  | 67.8 | 49.1
CGCGCGCGUGUUAGGAUAUAUGUGUGUGGUUAUUUAUAGAAGGGACAUGAGGAUCACCCAUGUGUGUGGGCGCG |  |  | 520 | 489
GUUGUCUAUGUAGGAUAUGCGAGGCGAGGCCUCGCAGAAGGACAUGAGGAUCACCCAUGUAUUGCGGUCUGCGUUCAGAUCGCU |  |  | 32.9 | 286
AUAAAACAAAACCACACAUGAGGAUCACCCAUGUCAAGAUUACAGGAUAUCCAGCAGAGAUGCAUGGAGAAGGGUGAUCCCAAA | 37.1 | 56.5 |  | 
UUCCUACAUGAGGAUCACCCAUGUCAGGAUAUCUCCUCACCGCGAAUGGGCAGUGAAUAGAGAAGGGACAGGAA |  |  | 11.9 | 15.9
CGCGAACAGGUUAACAUGAGGAUCACCCAUGUGGACUCAUGGUAGGAUAUCGGGAAGGAGGAAACCGAGAAGGGCCGGUGAGCC | 324 | 107 |  | 
UUGUCGCAUGUAGGAUAUGUAUGUUAUUAUCAUACAGAAGGACAUGAGGAUCACCCAUGUGUAUUAUUAUUAUAUGUUACAUAU |  |  | 20.4 | 19.8
GGAUCCAUCACAGGAUAUGCUGGACUUUGUCCAGCAGAAGGGUGAAACAUGAGGAUCACCCAUGUAUGGAUCCAUAUAUUUAAU | 327 | 393 |  | 
CGUCGAUACCAGAAGGACAUGAGGAUCACCCAUGUAGGAUAUGGGUGACCGGGAUGGCGGACACGCUGCCCGGGCACAUGCGAC | 10.6 | 7.79 |  | 
UUCGCUGUGGUGUGGCGAGGCUCGUAAGAAGGGUGAUGCACAUGAGGAUCACCCAUGUAAGCCUUACAGGAUAUUGCUAGCCGA | 539 | 195 |  | 

Sequence | apparent Kd [1] [nM] | apparent Kd [2] [nM] | apparent Kd [3] [nM] | apparent Kd [4] [nM]
UGUAUGGACAGAGGAUAUACGGAUAGGAUCUACUAUCAAACAAGUCCUACAUGAGGAUCACCCAUGUAGAAGGCUGUCCAUACU |  |  | 16.4 | 22.7
AUUUAAUUUAAUAAGAUCACAUGAGGAUCACCCAUGUAUAUAUAGGAUAUCAGCUCGAAUAGAGCUGAGAAGGAUAUAUACAUG |  |  | 47.4 | 41
CCCAUCGCAUGAGGAUAUGGUCAGCUUUGCUGACCAGAAGGCAUGUCAAUAGACAUGAGGAUCACCCAUGUAGUUAAGAUGGGA | 675 | 49.2 |  | 
AACCUAUUACAGAAGGCCAGCUACAUGAGGAUCACCCAUGUCGAGUCAUGGAGGAUAUGUAGUAAUUUACUCGCAGAUGAGUGC | 24.4 | 4.9 |  | 
CUGUUAUAGGUCCAGAAUUACAACAUGAGGAUCACCCAUGUGCAGGAUAUCGGGUUAAUUUUCGACGAGAAGGGCAUAGUCACG |  |  | 33.5 | 64.1
GGUUGACAAAGUCAACCAAAUCGAACAUGAGGAUCACCCAUGUAGGAUAUGCUACUCAAAGAGUAGCAGAAGGACAUGUGCUUU |  |  | 40.7 | 227
AGAUCACAUGAGGAUCACCCAUGUCAGGAUAUGAUACUAUGUACUUCGGUACAUAGUAUCAGAAGGGAUAUAAA |  |  | 70.7 | 239
AGAUUCAUGGCCCGUUCGGGCUCACAUGAGGAUCACCCAUGUGAGGAUAUGACGUACCUGACUCGUCAGAAGGCGCAUGCGAAU |  |  | 7.41 | 13.7
AUCAGCUCGUCAGGAUAUACGUCACUGCUUCGGCAGUGUGGUAAGAUAACAUGAGGAUCACCCAUGUAGAAGGGACGAGCUGAU |  |  | 6.3 | 12.1
GGAGGACAUGAGGAUCACCCAUGUGGAUGAACGCUAGGAUAUGCGUGCAGGAAGAGUGGAGCAGAAGGAGUGGGUU | 28.2 | 23.2 |  | 
CGCUACGUUUCGUAGCAGUGUCAUCGAGAAGGCCCUGACAUGAGGAUCACCCAUGUAAAAGUUCAGGAGGAUAUCGAUGAUACA | 4.83 | 4.95 |  | 
AAAACCAGAGGAUAUGCGCAUAGAUCAGACUUUGUUUCUUAACAUGAGGAUCACCCAUGUAGAAGGCUGUAAAA |  |  | 17.3 | 15.4
UUUUUAUUUGCAGGAUAUUGUUUUUUAUUACUUCAAGAAGGGCAUUACAUGAGGAUCACCCAUGUCAUCCUAUGGUUAACUAGU |  |  | 9.64 | 11.6
GGACGUCAGAUUAACAUGAGGAUCACCCAUGUCUUUUGACAUGAGGAUAUCCAUCCUAAUUGGAUGGAGAAGGCAUGGACGUCC | 975 | 189 |  | 
AUAAAACAUGAGGAUCACCCAUGUAGACACGAUGGAGGAUAUACUAGAUCGAAAGAUCUAGUAGAAGGCCGACGUA | 21.3 | 22.8 |  | 
GAUUAACAUGAGGAUCACCCAUGUGAGGAUAUGGAAUGGCUCAUUGUUUGAUUUCCGUCUAGAAGGCACAUCUU |  |  | 174 | 160
UGUCGGAGCAGAGGAUAUUACAUGAGGAUCACCCAUGUAUGAACCAAUAGCUGGACACAGCAAUGUAAGAAGGCUGCUCCGACA |  |  | 11.4 | 133
GGUACCAUCGCAGGAUAUGCUAUCCUUUGGGUAGCAGAAGGGUGAUAACAUGAGGAUCACCCAUGUGGUACCGGGCGUGAGCCC | 97.1 | 1210 |  | 
CGAAAAUUUCAGAAGGACCGAUUCCACAUGAGGAUCACCCAUGUCGAUGGUAGGAUAUGGAGUUGUGGACAGGGCGGAUGUUCC | 46.3 | 8.39 |  | 
GGUACCAUCACAGGAUAUGCUUUCCAUUGGGAAGCAGAAGGGUGUAACAUGAGGAUCACCCAUGUGGUGCCAGGGCGUGAGCCU | 217 | 15.2 |  | 
AACUCUGAGAAGGAUAUACAGUGCGAAAGGACAGUAGAAGGUUUCACAUGAGGAUCACCCAUGUCGAAUAGUGA |  |  | 24.7 | 33.8
UGGUACUACGGAGGAUAUCAUGUAGAUACAUGAGGAUCACCCAUGUCGAUGGAGACAUCGGAGAUUGAGAAGGCCGUAGUACCU | 610 | 29.4 |  | 
AUAAAGCGUGCUACGCAAAAUAACGCAGAAGGCCAACAUGAGGAUCACCCAUGUAAAAGAAAGAUGGAGGAUAUGCGGUUUGGC | 46.6 | 5.74 |  | 
UGUACUAUAAGGUUAAUUGUAUAUUGAGAAGGCAUUCACAUGAGGAUCACCCAUGUAACAUGGGAUGAGGAUAUCAUUUUGUAC | 232 | 32.6 |  | 
CUAUUCCGAGGAUAUACAUGAGGAUCACCCAUGUCGGGCCUCCGCGUUUCGCGCCUCAGUAGAAGGCGGGUUUC |  |  | 20.4 | 25.9
GAGGACUGAAUAAAUAACUCAAAUACAUGAGGAUCACCCAUGUAGGAUAUCGUCAGGAAUACUGACGAGAAGGACAUACAGUCC |  |  | 13.4 | 19.2
GGAGCGGAAGGAUAUGCUGCGGGAUUGCAUGGAAAGAAAAUACAUGAGGAUCACCCAUGUAGAAGGUCCGUGAA |  |  | 28.2 | 70.1
